Test results: PMC10288510 (Journal of the American Chemical Society, 2023)
Peptide text beside a SMILES is read from it.

How the values were obtained:
[1] = CF assay: cargo dose-response with COSAN 2 as carrier; type: in vitro ADME; details: for Et (transport efficiency = Ymax (pEC50)/f, f = 41.8): EYPC vesicles, 4 μM COSAN 2, n.a = no detectable activity, 10% error (SD); for transport of cargo by COSAN 2 (in words): EYPC⊃CF liposomes, 4 μM COSAN 2, pH 7.4
[2] = CF assay: carrier-mediated heptaarginine; type: in vitro ADME; details: EYPC⊃CF LUVs, 1 μM Trp-Arg7, pEC50 from EC50 in mM, 10% error (SD)
Procedure, shortened: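 Egg-yolk phosphatidylcholine LUVs (4 μM phospholipid) loaded with self-quenched carboxyfluorescein; efflux read as dequenching (λex 492 nm, λem 517 nm) over time. Carrier added at t = 50 s, Trp-Arg7 (1 μM) at 100 s, Triton X-100 lysis at 600 s for normalisation. Kinetics run across carrier concentrations; normalised traces converted to dose–response curves; Hill fit gives Ymax, EC50 and Ea.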

Compound: protamine
- Et (transport efficiency = Ymax (pEC50)/f, f = 41.8) [1]: 9.0

Compound: NCCCC[C@H](NC(=O)[C@H](CCCCN)NC(=O)[C@H](CCCCN)NC(=O)[C@H](CCCCN)NC(=O)[C@H](CCCCN)NC(=O)[C@H](CCCCN)NC(=O)[C@H](CCCCN)NC(=O)[C@@H](N)Cc1c[nH]c2ccccc12)C(=O)O [Trp-Lys7, tryptophan-heptalysine] (H-WKKKKKKK-OH)
- transport of cargo by COSAN 2 (in words) [1]: efficient transport

Compound: CC(C)C[C@H](NC(=O)[C@@H](NC(=O)[C@@H](N)Cc1ccc(O)cc1)[C@@H](C)O)C(=O)N[C@H](C(=O)N[C@H](C(=O)N[C@@H](CCCCN)C(=O)O)C(C)C)[C@@H](C)O [Tyr-Thr-Leu-Thr-Val-Lys, tyrosine-threonine-leucine-threonine-valine-lysine] (H-YTLTVK-OH)
- transport of cargo by COSAN 2 (in words) [1]: not transported

Compound: O=C(O)CCCc1ccc2ccc3cccc4ccc1c2c34 [PyBu, pyrenebutyrate]
- Ea (activator efficiency = Ymax (pEC50)/f, f = 20.6) [2]: 4.8

Compound: phalloidin
- transport of cargo by COSAN 2 (in words) [1]: not transported

Compound: polylysine
- Et (transport efficiency = Ymax (pEC50)/f, f = 41.8) [1]: 10.0

Compound: NCCCC[C@H](NC(=O)[C@H](CCCCN)NC(=O)[C@H](CCCCN)NC(=O)[C@@H](N)Cc1c[nH]c2ccccc12)C(=O)O [Trp-(Lys)3, tryptophan-trilysine] (H-WKKK-OH)
- transport of cargo by COSAN 2 (in words) [1]: not transported

Compound: N[C@@H](Cc1c[nH]c2ccccc12)C(=O)NCC(=O)NCC(=O)NCC(=O)NCC(=O)NCC(=O)NCC(=O)O [Trp-Gly6, tryptophan-hexaglysine] (H-WGGGGGG-OH)
- transport of cargo by COSAN 2 (in words) [1]: not transported
